Assay results published in ChEMBL document CHEMBL3875165, “Novel broad-spectrum and long-acting parenteral cephalosporins having an acyl cyanamide moiety at the C-3 terminal: Synthesis and structure-activity relationships” (Eur J Med Chem, 2016).

Tests used:
[1] = Protein binding in ICR mouse plasma after 30 mins by ultra-filtration method; assay type: ADME, cell-free; details: read-out: PPB (converted)
How it was run: (§1)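 Mouse or monkey plasma was adjusted to pH 7 with CO2 and spiked with compound to a final 10 µg/ml. It was incubated 30 min at 37 °C, then ultrafiltered by centrifugation at 3200 rpm for 30 min at 25 °C. Free drug in the filtrate was measured by bioassay to give the bound fraction.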

[2] = test system: Staphylococcus aureus; experiment: Antibacterial activity against Staphylococcus aureus SMITH after 20 hrs by agar dilution method; assay type: functional
How it was run: (§2)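 Agar dilution MIC on Sensitivity Disk Agar-N with 2-fold serial drug dilutions. Overnight Mueller Hinton broth cultures were diluted to about 10^6 CFU/mL, and 1 µL spots were applied. Plates were incubated 20 h at 37 °C before scoring.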

[3] = test system: Haemophilus influenzae; experiment: Antibacterial activity against beta-lactamase non-producing penicillin-resistant Haemophilus influenzae SR24106 after 20 hrs by agar dilution method; assay type: functional; details: SR24106, 20 h
How it was run: (§3)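 Agar dilution on Sensitivity Disk Agar-N. Overnight Mueller Hinton broth cultures were diluted to about 10^6 CFU/mL, and 1 µL spots were placed on agar plates holding 2-fold serial dilutions of antibiotic. Plates were incubated 20 h at 37 °C and then MICs were scored.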

[4] = test system: Moraxella catarrhalis; experiment: Antibacterial activity against Moraxella catarrhalis SR24290 after 20 hrs by agar dilution method; assay type: functional; details: SR24290, 20 h; how it was run: as §2
[5] = Protein binding in cynomolgus monkey plasma after 30 mins by ultra-filtration method; assay type: ADME, cell-free, Macaca fascicularis; details: read-out: PPB (converted); how it was run: as §1
[6] = test system: Streptococcus pneumoniae; experiment: Antibacterial activity against penicillin-resistant Streptococcus pneumoniae SR16675 after 20 hrs by agar dilution method; assay type: functional; details: SR16675, 20 h; how it was run: as §3
[7] = Half life in mouse at 20 mg/kg, iv administered as bolus dose by band-culture bioassay; details: in vivo
[8] = Half life in monkey at 20 mg/kg, iv administered as bolus dose by HPLC method; assay type: ADME, organism-based, Macaca mulatta; details: rhesus monkey, in vivo
How it was run: (§4)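 Three monkeys per group received a single iv bolus of 20 mg/kg (1 mL/kg). Plasma levels were measured by HPLC. AUC0-∞, CLtot and T1/2 came from a 2-compartment fit.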

[9] = AUC (0 to infinity) in mouse at 20 mg/kg, iv administered as bolus dose by band-culture bioassay; details: in vivo
[10] = test system: Escherichia coli; experiment: Antibacterial activity against Escherichia coli NIHJ JC-2 after 20 hrs by agar dilution method; assay type: functional; details: NIHJ JC-2, 20 h; how it was run: as §2
[11] = AUC (0 to infinity) in monkey at 20 mg/kg, iv administered as bolus dose by HPLC method; assay type: ADME, organism-based, Macaca mulatta; design: dose 20 mg/kg, time infinity, route intravenous; details: rhesus monkey, in vivo; how it was run: as §4
[12] = test system: Haemophilus influenzae; experiment: Antibacterial activity against beta-lactamase non-producing penicillin-resistant Haemophilus influenzae SR11435 after 20 hrs by agar dilution method; assay type: functional; details: SR11435, 20 h; how it was run: as §3
[13] = test system: Streptococcus pneumoniae; experiment: Antibacterial activity against penicillin-resistant Streptococcus pneumoniae SR16750 after 20 hrs by agar dilution method; assay type: functional; details: SR16750, 20 h; how it was run: as §3
[14] = Total clearance in mouse at 20 mg/kg, iv administered as bolus dose by band-culture bioassay; details: in vivo
[15] = Total clearance in monkey at 20 mg/kg, iv administered as bolus dose by HPLC method; assay type: ADME, organism-based, Macaca mulatta; details: rhesus monkey, in vivo; how it was run: as §4

SMILES | fraction unbound at 0.5 h [1] | MIC [2] | MIC [3] | MIC [4] | fraction unbound at 0.5 h [5] | MIC [6] | half-life [7] | half-life [8] | AUC(0-inf) [9] | MIC [10] | AUC [11] | MIC [12] | MIC [13] | clearance [14] | clearance [15]
CCO/N=C(\C(=O)N[C@@H]1C(=O)N2C(C(=O)[O-])=C(/C=C/C[n+]3ccc(-c4cc(/C([O-])=N/C#N)n(C)c4)cc3)CS[C@H]12)c1csc(N)n1.[Na+] | 0.67 | 0.5 µg/mL | 0.125 µg/mL | 8 µg/mL | 0.23 | 0.25 µg/mL | 0.87 h | 4.08 h | 26000 ng·h/mL | 0.25 µg/mL | 32100 ng·h/mL | 0.063 µg/mL | 0.5 µg/mL | 12.8 mL/min/kg | –
CCO/N=C(\C(=O)N[C@@H]1C(=O)N2C(C(=O)[O-])=C(/C=C/C[n+]3ccc(-c4cc(/C([O-])=N/C#N)n(C)n4)cc3)CS[C@H]12)c1csc(N)n1.[Na+] | 0.59 | 0.5 µg/mL | 0.25 µg/mL | 8 µg/mL | 0.41 | 0.125 µg/mL | 0.82 h | 2.96 h | 21300 ng·h/mL | 0.25 µg/mL | 21800 ng·h/mL | 0.063 µg/mL | 0.5 µg/mL | 13.2 mL/min/kg | 0.81 mL/min/kg
CCO/N=C(\C(=O)N[C@@H]1C(=O)N2C(C(=O)[O-])=C(/C=C\C[n+]3ccc(-c4cc(/C([O-])=N/C#N)[nH]n4)cc3)CS[C@H]12)c1csc(N)n1.[Na+] | – | 0.25 µg/mL | 0.5 µg/mL | 1 µg/mL | – | 0.5 µg/mL | – | – | – | 0.125 µg/mL | – | 0.25 µg/mL | 1 µg/mL | – | –
CCO/N=C(\C(=O)N[C@@H]1C(=O)N2C(C(=O)[O-])=C(/C=C/C[n+]3ccc(-c4cc(/C([O-])=N/C#N)[nH]n4)cc3)CS[C@H]12)c1csc(N)n1.[Na+] | 0.75 | 0.25 µg/mL | 0.125 µg/mL | 2 µg/mL | 0.27 | 0.125 µg/mL | 1.03 h | 4.43 h | 17400 ng·h/mL | 0.125 µg/mL | 35400 ng·h/mL | 0.063 µg/mL | 0.25 µg/mL | 19.2 mL/min/kg | 0.48 mL/min/kg
CCO/N=C(\C(=O)N[C@@H]1C(=O)N2C(C(=O)[O-])=C(/C=C/C[n+]3ccc(-n4ccc(/C([O-])=N/C#N)n4)cc3)CS[C@H]12)c1csc(N)n1.[Na+] | 0.86 | 0.5 µg/mL | 0.125 µg/mL | 2 µg/mL | 0.14 | 0.25 µg/mL | 0.87 h | 2.8 h | 16800 ng·h/mL | 0.125 µg/mL | 32100 ng·h/mL | 0.063 µg/mL | 0.5 µg/mL | 19.8 mL/min/kg | 0.54 mL/min/kg
CCO/N=C(\C(=O)N[C@@H]1C(=O)N2C(C(=O)[O-])=C(/C=C/C[n+]3ccc(-c4csc(/C([O-])=N/C#N)n4)cc3)CS[C@H]12)c1csc(N)n1.[Na+] | 0.69 | 0.5 µg/mL | 0.25 µg/mL | 2 µg/mL | 0.23 | 0.125 µg/mL | 0.74 h | 5.16 h | 27400 ng·h/mL | 0.125 µg/mL | 48000 ng·h/mL | 0.063 µg/mL | 0.25 µg/mL | 12.2 mL/min/kg | –
CCO/N=C(\C(=O)N[C@@H]1C(=O)N2C(C(=O)[O-])=C(C[n+]3ccc(-c4cc(/C([O-])=N/C#N)[nH]n4)cc3)CS[C@H]12)c1nc(N)sc1Cl.[Na+] | 0.43 | 1 µg/mL | 2 µg/mL | 0.125 µg/mL | – | 0.125 µg/mL | 0.59 h | – | 41500 ng·h/mL | 2 µg/mL | – | 0.25 µg/mL | 0.25 µg/mL | 8 mL/min/kg | –
CCO/N=C(\C(=O)N[C@@H]1C(=O)N2C(C(=O)[O-])=C(C=CC[n+]3ccc(-c4cc(/C([O-])=N/C#N)[nH]n4)cc3)CS[C@H]12)c1csc(N)n1.[Na+] | 0.76 | 0.25 µg/mL | 0.25 µg/mL | 1 µg/mL | – | 0.25 µg/mL | 0.85 h | – | 17400 ng·h/mL | 0.125 µg/mL | – | 0.125 µg/mL | 0.5 µg/mL | 19.1 mL/min/kg | –
CCCO/N=C(\C(=O)N[C@@H]1C(=O)N2C(C(=O)[O-])=C(C[n+]3ccc(-c4cc(/C([O-])=N/C#N)[nH]n4)cc3)CS[C@H]12)c1csc(N)n1.[Na+] (stereo in doubt) | 0.63 | 0.5 µg/mL | 1 µg/mL | 1 µg/mL | – | 0.25 µg/mL | 0.98 h | – | 8900 ng·h/mL | 1 µg/mL | – | 0.063 µg/mL | 0.5 µg/mL | 37.4 mL/min/kg | –
CCO/N=C(\C(=O)N[C@@H]1C(=O)N2C(C(=O)[O-])=C(C[n+]3ccc(-c4cc(/C([O-])=N/C#N)[nH]n4)cc3)CS[C@H]12)c1csc(N)n1.[Na+] (stereo in doubt) | 0.77 | 1 µg/mL | 0.25 µg/mL | 0.5 µg/mL | – | 0.25 µg/mL | 1.14 h | – | 10800 ng·h/mL | 0.5 µg/mL | – | 0.063 µg/mL | 0.5 µg/mL | 30.8 mL/min/kg | –
CO/N=C(\C(=O)N[C@@H]1C(=O)N2C(C(=O)[O-])=C(C[n+]3ccc(-c4cc(/C([O-])=N/C#N)[nH]n4)cc3)CS[C@H]12)c1csc(N)n1.[Na+] (stereo in doubt) | 0.85 | 1 µg/mL | 0.25 µg/mL | 2 µg/mL | – | 0.25 µg/mL | 0.91 h | – | 18100 ng·h/mL | 0.25 µg/mL | – | 0.063 µg/mL | 0.5 µg/mL | 18.4 mL/min/kg | –
N#C/N=C(\[O-])c1cc(-c2cc[n+](CC3=C(C(=O)[O-])N4C(=O)[C@@H](NC(=O)/C(=N\OCCF)c5csc(N)n5)[C@H]4SC3)cc2)n[nH]1.[Na+] (stereo in doubt) | 0.76 | 1 µg/mL | 0.125 µg/mL | 1 µg/mL | – | 0.25 µg/mL | 1.06 h | – | 12700 ng·h/mL | 0.25 µg/mL | – | 0.063 µg/mL | 0.5 µg/mL | 26.2 mL/min/kg | –
